Bioassay records: PubChem, several laboratories
V-ATPase pH – regulators of yeast V-ATPase proton transport; S. cerevisiae, pHLuorin cytosolic pH fluorescence; response, % at 10 µM; actives 0.37% (n = 350,000); AID 504577; in the data active means response mostly above about 7.3%, no sharp cut-off; inactive means mostly below about 5.4%; further: actives read high
Cl transport mod – modulates chloride dependent transport by human KCC2; AID 1456; KCC2 cells, thallium flux FluoZin-2 fluorescence; B-score of Tl+ flux slope (higher = more flux/activation; lower = inhibition) at 10 µM; Q9H2X9; actives 2.2% (n = 190,000);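 active means thallium flux slope and its plate-corrected score both differing from the plate sample mean at a set confidence after two filtering rounds, in either direction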;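 further: slope of fluorescence scaled to starting intensity during 10 to 20 s after thallium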
Target sequence (Q9H2X9 whole entry, looked up): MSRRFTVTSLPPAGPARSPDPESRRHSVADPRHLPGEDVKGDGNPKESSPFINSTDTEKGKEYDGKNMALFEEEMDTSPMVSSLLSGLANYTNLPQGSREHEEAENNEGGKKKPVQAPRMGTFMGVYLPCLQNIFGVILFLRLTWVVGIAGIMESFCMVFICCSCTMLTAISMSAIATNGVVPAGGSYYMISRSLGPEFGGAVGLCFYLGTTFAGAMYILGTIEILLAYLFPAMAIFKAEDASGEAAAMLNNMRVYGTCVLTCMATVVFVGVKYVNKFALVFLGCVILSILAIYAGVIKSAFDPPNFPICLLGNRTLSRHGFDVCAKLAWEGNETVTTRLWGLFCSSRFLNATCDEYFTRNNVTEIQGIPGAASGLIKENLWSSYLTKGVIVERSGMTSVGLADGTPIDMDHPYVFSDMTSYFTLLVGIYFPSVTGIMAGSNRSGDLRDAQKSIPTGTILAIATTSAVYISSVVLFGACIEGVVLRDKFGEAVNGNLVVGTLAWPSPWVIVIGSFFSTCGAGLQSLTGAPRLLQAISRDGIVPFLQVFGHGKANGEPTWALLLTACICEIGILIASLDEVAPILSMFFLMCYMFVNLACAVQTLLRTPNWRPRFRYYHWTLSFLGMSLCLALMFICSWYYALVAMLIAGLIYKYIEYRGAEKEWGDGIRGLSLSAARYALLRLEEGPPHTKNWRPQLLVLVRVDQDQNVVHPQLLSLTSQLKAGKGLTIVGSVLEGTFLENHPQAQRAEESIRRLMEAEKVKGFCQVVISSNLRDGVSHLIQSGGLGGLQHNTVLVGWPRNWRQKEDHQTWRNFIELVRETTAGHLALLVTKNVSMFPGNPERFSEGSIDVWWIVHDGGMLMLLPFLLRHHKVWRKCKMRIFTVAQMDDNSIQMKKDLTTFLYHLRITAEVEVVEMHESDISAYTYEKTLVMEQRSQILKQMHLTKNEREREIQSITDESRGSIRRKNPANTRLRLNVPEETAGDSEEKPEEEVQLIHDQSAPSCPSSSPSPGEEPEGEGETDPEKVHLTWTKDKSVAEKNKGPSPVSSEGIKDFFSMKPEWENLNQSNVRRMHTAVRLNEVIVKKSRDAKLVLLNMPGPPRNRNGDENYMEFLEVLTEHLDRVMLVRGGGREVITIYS
ABCB6 inh MLPCN – inhibitors of human ABC transporter ABCB6; Q9NP58; K562-ABCB6 porphyrin accumulation, flow cytometry, 1 h; stronger effect = lower value; fluorescence ratio to DMSO, % at 10 µM; actives 0.19% (n = 360,000); AID 602162;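 active means fluorescence ratio to DMSO below 75%, the collection mean minus 3 SD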;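 further: signal is porphyrin accumulated inside mitochondria; 100% equals median channel fluorescence of DMSO control wells; lower ratio means ABCB6 inhibition with less porphyrin fluorescence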
Dynein cargo inh – blocks dynein driven cargo transport along microtubules. actives 0.47% (n = 220,000). 3617.4 mouse cells, GR-EGFP nuclear translocation imaging; test concentration mostly 20 µM; stimulated with dexamethasone, 1 µM; stronger effect = lower value. z-score, hits read low;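 active means plate z-score of nuclear minus cytoplasmic receptor signal below a set negative limit, without overly bright fluorescence or cell loss, cut at about -3.5 in these data, passing the limit was not always enough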;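 further: z-score of nuclear minus cytoplasmic ring GR-EGFP intensity difference per well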
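Also added: dexamethasone, 1.0 µM final. Medium: tet-free, stripped-serum medium. Detection: fixed, Hoechst-stained cells imaged at 10x for EGFP. Read-out: nuclear-to-cytoplasmic GR-EGFP distribution per well. Times: induction 48 h, compound 1 h, agonist 30 min.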
p-CIP stab down – lowers stability of the mouse p/CIP coactivator protein. Q05BA5. F442A p/CIP-EGFP cells, EGFP fluorescence, 16 h. decrease of EGFP signal, % at 10 µM. actives 0.01% (n = 290,000). AID 1984;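 active means EGFP signal decrease of at least 30% at 10 µM or well 3 SD below plate mean, unless failing retest; inactive means the rest, including hits failing retest or dose response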
Numbers without * were called inactive; . = no result given. This is one part of a sample in which hits are shown more often than they occur.

SMILES	V-ATPase pH	Cl transport mod	ABCB6 inh MLPCN	Dynein cargo inh	p-CIP stab down
O=C1C=CC2(O[C@H](c3ccccc3)[C@@H](c3ccccc3)O2)[C@H](Sc2ccccc2O)C1	3	.	105	.	.
COc1ccc(/C=C/C(=O)NC(=S)NNC(=O)c2cccnc2)cc1	2	2.1	99	-0.74	-6
O=C(Cn1nnc2ccccc2c1=O)NCCc1ccccc1	3	0.24	98	-0.077	2
CC(c1ccco1)N(C(=O)c1ccccc1NS(=O)(=O)c1cc([N+](=O)[O-])ccc1Cl)c1ccccn1 (stereo not drawn)	2	5.4*	101	-0.78	-17
COc1cc(CN2C[C@@H](CO)O[C@@H](n3cnc4c(NCCN(C)C)ncnc43)C2)cc(OC)c1OC	.	.	92	.	.
Cc1cccc(/C=c2\s/c(=C\C(=O)C(C)(C)C)[nH]c2=O)c1	0	12*	97	-1	15
O=C(COc1ccc(Cl)cc1Cl)N(C1CCCCC1)C1CCS(=O)(=O)C1 (stereo not drawn)	1	.	98	.	.
CC1CCCC(NC(=S)NC(=O)c2cncc(Br)c2)C1C (stereo not drawn)	-2	51*	89	-0.16	5
Cc1nnc(SCc2ccc(F)cc2)n1NC/C=C/c1ccccc1	-2	-4.7*	.	.	2
Cc1ccc(C2(C)NC(=O)N(CC(=O)NCc3ccccc3Cl)C2=O)cc1 (stereo not drawn)	-2	.	96	.	-2
CNc1cccc2c1C(=O)c1ccccc1C2=O	-4	-0.028	123	-0.69	-13
O=C1NC(=S)N(C(=O)c2ccc(F)cc2)/C1=C/c1cccnc1	1	0.72	15*	-0.41	-2
O=C(NN=C(Cc1ccccc1)Cc1ccccc1)c1ccc(F)cc1	-2	7.7*	95	-0.53	0
COc1ccc(NC(=O)C2(C)CCN2C(=O)c2ccc(C(C)(C)C)cc2)cc1OC (stereo not drawn)	.	.	93	.	.
CCOc1ccc2nc(/N=C/c3c(C)[nH]n(-c4ccc(C)cc4)c3=O)sc2c1	-1	69*	97	0.83	10
CCCn1nnnc1NC(=O)c1ccc2ccccc2c1	1	16*	93	0.85	-1
O=C(NC(=S)N1CCCCC1)c1cccs1	0	0.56	103	-0.22	-3
Cc1ccccc1N(C=O)c1ccccc1C	2	.	98	.	.
Cc1ccc(CNC(=O)CCNS(=O)(=O)c2ccc3c(c2)c(=O)n(C)c(=O)n3C)cc1	0	.	97	0.5	-3
COc1cc2ccccc2cc1C(=O)NC1CCC(C)CC1 (stereo not drawn)	5	.	90	.	.
CC1Cc2ccccc2N1C(=O)CN(C)CC(=O)Nc1ccc(F)cc1 (stereo not drawn)	-3	.	105	.	.
Cc1ccc(NC(=S)c2nc3ccccc3[nH]2)cc1	-4	33*	95	0.36	-17
Cc1ccc(S(=O)(=O)Cn2nnnc2C(C(C)C)N2CCSCC2)cc1 (stereo not drawn)	1	.	103	-0.13	-12
Fc1ccccc1/C=N/NC(=S)Nc1ccc(Cl)cc1Cl	2	15*	98	0.88	6
O=[N+]([O-])c1ccc(Cl)cc1Sc1cccc2cccnc12	-2	-0.9	95	0.084	2
SMILES	V-ATPase pH	Cl transport mod	ABCB6 inh MLPCN	Dynein cargo inh	p-CIP stab down
CC(SC#N)C(=O)C12CC3CC(CC(C3)C1)C2 (stereo not drawn)	-5	3.5	102	-6.8*	10
COc1ccc(CNC(=O)c2sc(=O)n(Cc3cc(C(C)=O)ccc3OC)c2C)cc1	.	.	100	.	.
O=C(NC(=S)Nc1ccccc1)c1csnn1	-1	43*	203	-0.05	1
CC(=O)Nc1nnc(CCS(=O)(=O)c2ccc(C)cc2)s1	23*	.	107	.	.
Cc1ccc2c(c1)N(C(C)C(=O)NCc1ccc3c(c1)OCO3)C(=O)CO2 (stereo not drawn)	-3	1.2	100	0.29	0
COc1ccccc1NC(=O)Cn1c(=O)sc2ccccc21	-1	-0.43	105	0.61	-1
Nc1nc(CN2CCN(c3ccccc3F)CC2)nc(Nc2ccc3c(c2)OCCO3)n1	16*	-0.11	110	1.2	-4
Cc1nc(N)[nH]c(=O)c1CCCNc1ccc([N+](=O)[O-])cc1	-1	.	101	.	.
Cc1cccc(C(=O)NC(=S)NNC(=O)COc2ccc(Cl)cc2)c1	0	47*	104	-0.74	-2
O=S(=O)(CCc1ccccc1)CS(=O)(=O)CCc1ccccc1	1	.	104	.	.
O=C(C(=O)c1cc(Br)ccc1O)c1cc(Br)ccc1O	-4	.	85	.	.
C=CCN(CC=C)C(=S)NC(=O)c1ccc(C)c(Br)c1	0	45*	104	0.51	-13
COc1ccc2c(c1)c(C(C)=O)c(C)n2C	-1	0.28	95	0.23	-6
O=C1NC(=O)C2(CCCc3ccc([N+](=O)[O-])cc32)N1 (stereo not drawn)	3	.	101	.	.
COc1cc(/C=C2/SC(=S)NC2=O)ccc1OS(=O)(=O)c1ccc(C)cc1	-2	80*	103	1.1	6
Cc1[nH]c(-c2ccco2)nc1C(=O)O	23*	.	104	0.3	-10
O=c1c2c(nc3c(-c4ccccc4)c[nH]n13)CCCC2	7	2.8*	108	-0.67	10
S=c1[nH]nc(-c2ccc(Br)o2)n1Cc1ccccc1	-4	3.4*	100	0.89	16
COc1cccc(-c2nnc(NC(=O)c3ccc(Cl)s3)o2)c1	-3	151*	100	1.1	-11
CN(c1ccccc1)S(=O)(=O)c1ccc(NC(=O)CC(=O)c2ccccc2)cc1	2	.	92	.	.
O=c1c2cc(Br)ccc2nc(-c2cccc(C(F)(F)F)c2)n1O	1	24*	94	-1	3
COC(=O)c1sc(NC(=S)NC(=O)c2ccc(F)cc2)nc1C	.	0.018	.	-0.39	-2
O=C(NC(=S)N1CCc2ccccc21)c1ccccc1	-2	51*	106	2.3	7
Cc1cccc(NC(=S)NC(=O)c2ccco2)n1	1	28*	96	-0.16	5
CSc1ccc(CN2CCC2(C)C(=O)Nc2cccc(Oc3ccccc3)c2)cc1 (stereo not drawn)	.	.	94	.	.
CSC(=S)N/N=C/c1ccc(N(C)C)cc1	-1	61*	95	0.47	-18
NC(=O)C1(Nc2ccc(Br)cc2)CCCC1	-2	.	98	.	.
CC1CCC(n2c(=S)[nH]c3ccccc3c2=O)CC1 (stereo not drawn)	0	30*	103	-0.7	-7
CC(C)(C)OC(=O)CNC(=O)c1[nH]cnc1C(=O)NCCCCCNC(=O)OC(C)(C)C	1	.	74*	.	-16
